Compound activity deposited in PubChem by Broad Institute.
Only a selection was taken, and hits are over-represented in it overall.
T cruzi intra – inhibitors of intracellular Trypanosoma cruzi, primary screen, cell-based, plate reader, single point, set 2 | activity score (inhibition), % at 5.01 µM | actives 4.9% (n = 22,000) | intracellular Trypanosoma cruzi in host cells; in the data active means activity score above about 55%; inconclusive means no clear call, values can overlap the other calls;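 further: parasites and compound incubated about four days before reading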
A1 apoptosis 2 – A1 inhibitors via caspase activation, primary screen, cell-based, luminescence, HTS, two replicates. MEF A1-2A-BIM cells, caspase-Glo luminescence, 3 h; percent of clofoctol response, DMSO zero. caspase activation, % (test concentration not listed). 24,000 tested, under 10 active. AID 2465, 2010; in the data active means caspase activation above about 5.9%; inconclusive means no clear call, values can overlap the other calls; inactive means below about 2.2%
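Material: A1-2A-BIM-expressing MEF cells. Buffer or medium: RPMI-1640 plus 10% FBS. Incubation: cells settled overnight, compound exposure 3 h at 37 °C, 5% CO2. Signal: Caspase-Glo 3/7 luminescence, 1 h at room temperature.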
INS-1E rescue – protection of INS-1E cells from cytokine death, primary screen, ATP luminescence, single point. INS-1E cytokine-induced death, 48 h; normalised: neutral wells 0, positive control 100. protection from cytokine-induced ATP loss, % at 10 µM. actives 0.1% (n = 20,000). AID 488910, 2010;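 active means mean replicate protection from cytokine-induced ATP loss at least 50% and at least 75% of replicates each reaching 50%; inconclusive means meets only one of the two criteria, mean or replicate share; inactive means fails both the mean and replicate share criteria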
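Assay system: INS-1E rat insulinoma cells. Amount: 8000 cells per well. Medium: phenol-red-free RPMI with 5% fetal bovine serum. Reagent: IL-1β, TNF-α and IFN-γ cytokine mix. Doses: one compound concentration, pin transfer. Schedule: 48 h co-treatment, 10 min post-lysis read. Detection: CellTiter-Glo luminescence measuring cellular ATP.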
A number is an active result; i = inactive; ? = inconclusive; nt = not tested or not shown.

SMILES | T cruzi intra | A1 apoptosis 2 | INS-1E rescue
C[C@H]1CN([C@@H](C)CO)C(=O)c2cc(NC(=O)Cc3cn(C)c4ccccc34)ccc2O[C@H]1CN(C)S(=O)(=O)c1ccc(Cl)cc1 | 66.8 | i | i
COC(=O)CCCCCCC(=O)N/N=C/c1ccc2ccccc2n1 | i | i | i
C[C@H]1CN([C@@H](C)CO)C(=O)Cc2cc(NC(=O)Nc3cccc4ccccc34)ccc2O[C@H]1CN(C)Cc1ccc(Cl)c(Cl)c1 | i | nt | i
C=CCOc1ccccc1/C=N/NC(=O)CCCCCCC(=O)OC | i | i | i
Cc1ccc(S(=O)(=O)Nc2cccc3c2O[C@H](CN(C)Cc2ccc(-c4ccccc4)cc2)[C@@H](C)CN([C@H](C)CO)C3=O)cc1 | i | nt | i
C[C@@H]1CCCCO[C@H](CN(C)S(=O)(=O)c2cccs2)[C@@H](C)CN([C@H](C)CO)C(=O)c2cc(NC(=O)Nc3ccc(C(F)(F)F)cc3)ccc2O1 | 62.4 | nt | i
C[C@@H]1CCCCO[C@@H](CN(C)Cc2ccc(Cl)c(Cl)c2)[C@@H](C)CN([C@H](C)CO)C(=O)c2cc(NC(=O)C3CCCCC3)ccc2O1 | 88 | nt | i
C[C@H](CO)N1C[C@H](C)[C@H](CN(C)C(=O)Nc2ccc(F)cc2)Oc2c(NC(=O)c3ccc(-c4nccs4)cc3)cccc2C1=O | i | nt | i
C[C@@H]1CCCCO[C@@H](CN(C)C(=O)Nc2ccc(C(F)(F)F)cc2)[C@@H](C)CN([C@H](C)CO)C(=O)c2cc(NC(=O)NC3CCCCC3)ccc2O1 | 76 | i | i
COc1ccc([Si](C)(C)[C@H]2[C@H](CCO)O[C@@]3(C(=O)N(Cc4ccccc4)c4ccc(NC(=O)[C@H](C)O)cc43)[C@@H]2C)cc1 | nt | i | nt
Cc1ccc(S(=O)(=O)Nc2ccc3c(c2)CC(=O)N([C@H](C)CO)C[C@@H](C)[C@@H](CN(C)S(=O)(=O)c2ccccc2)O3)cc1 | 69 | nt | i
COc1ccc(S(=O)(=O)Nc2ccc3c(c2)C(=O)N([C@@H](C)CO)C[C@H](C)[C@@H](CN(C)Cc2ccc(Cl)c(Cl)c2)OCCCC[C@@H](C)O3)cc1 | nt | i | nt
C[C@H](CO)N1C[C@H](C)[C@H](CN(C)Cc2ccc(C(=O)O)cc2)Oc2ccc(NC(=O)Nc3cccc4ccccc34)cc2CC1=O | i | i | i
C[C@@H]1CCCCO[C@@H](CN(C)C(=O)c2ccccc2)[C@@H](C)CN([C@H](C)CO)C(=O)c2cc(NC(=O)Nc3ccc(C(F)(F)F)cc3)ccc2O1 | 68 | i | i
O=C(NO)c1ccc(C(=O)N/N=C/c2ccc(F)c(Oc3ccccc3)c2)cc1 | i | i | i
COc1cc(Br)cc(/C=N/NC(=O)c2ccc(C(=O)NO)cc2)c1O | i | i | i
COC(=O)CCCCCCC(=O)N/N=C/c1cn(Cc2ccccc2)c2ccccc12 | i | nt | i
C[C@H]1CN([C@@H](C)CO)C(=O)c2cccc(N(C)C)c2O[C@H]1CN(C)S(=O)(=O)c1ccc(F)cc1 | i | nt | i
C[C@@H]1CCCCO[C@@H](CN(C)CC2CCCCC2)[C@@H](C)CN([C@H](C)CO)C(=O)c2cc(NC(=O)Nc3ccc4c(c3)OCO4)ccc2O1 | 58 | i | i
COC(=O)CCCCCCC(=O)N/N=C/c1cccc(NC(=O)OC(C)(C)C)c1 | i | i | i
C[C@H](CO)N1C[C@H](C)[C@H](CN(C)Cc2ccc(Cl)c(Cl)c2)Oc2ccc(NC(=O)Cc3cn(C)c4ccccc34)cc2C1=O | 56.4 | i | i
C[C@@H]1CN([C@H](C)CO)C(=O)c2cccc(NC(=O)Nc3ccc(C(F)(F)F)cc3)c2O[C@@H]1CN(C)Cc1ccc(C(F)(F)F)cc1 | 88.6 | i | i
C[C@H](CO)N1C[C@H](C)[C@@H](CN(C)S(=O)(=O)c2ccc(F)cc2)Oc2ccc(NS(=O)(=O)c3ccc(F)cc3)cc2C1=O | i | nt | nt
C[C@@H]1CN([C@@H](C)CO)C(=O)c2cccc(NC(=O)Nc3ccc(C(F)(F)F)cc3)c2O[C@@H]1CN(C)Cc1ccc(C(F)(F)F)cc1 | 81 | nt | i
C[C@@H]1CN([C@@H](C)CO)C(=O)c2cccc(NS(=O)(=O)c3ccc(Cl)cc3)c2O[C@@H]1CN(C)Cc1ccc(-c2ccccc2)cc1 | 63 | i | i
SMILES | T cruzi intra | A1 apoptosis 2 | INS-1E rescue
Cc1noc(C)c1S(=O)(=O)Nc1ccc2c(c1)CC(=O)N([C@H](C)CO)C[C@@H](C)[C@H](CN(C)C(=O)Nc1ccc(F)cc1)O2 | nt | i | nt
C=CCOC(=O)[C@H]1[C@@H]2C(=O)O[C@@H](c3ccccc3)[C@@H](c3ccccc3)N2[C@@H](c2ccc(OCCOC(=O)[C@@H]3C[C@@H]4C(=O)N[C@@H](CC(C)C)C(=O)N4[C@@H]3c3cccc(OCCO)c3)cc2)[C@]12C(=O)Nc1ccc(I)cc12 | nt | i | nt
Cc1ccc(S(=O)(=O)Nc2ccc3c(c2)CC(=O)N([C@H](C)CO)C[C@H](C)[C@H](CN(C)Cc2ccc(-c4ccccc4)cc2)O3)cc1 | i | nt | i
O=C(CCCCC(=O)N/N=C/c1ccc(Br)s1)NO | nt | i | nt
Cc1ccc(S(=O)(=O)Nc2cccc3c2O[C@@H](CN(C)Cc2ccc(C(=O)Nc4ccccc4N)cc2)[C@@H](C)CN([C@@H](C)CO)C3=O)cc1 | 64 | i | i
C[C@@H]1CN([C@@H](C)CO)C(=O)CCCn2cc(nn2)CO[C@H]1CN(C)Cc1ccc(Oc2ccccc2)cc1 | 67.5 | i | i
C[C@@H]1CN([C@@H](C)CO)C(=O)c2cc(NS(=O)(=O)c3ccc(Cl)cc3)ccc2O[C@@H]1CN(C)Cc1ccc(-c2ccccc2)cc1 | 69 | i | i
C[C@@H]1CN([C@H](C)CO)C(=O)c2cc(NC(=O)c3ccccc3)ccc2O[C@@H](C)CCCCO[C@H]1CN(C)C(=O)Nc1ccc(C(F)(F)F)cc1 | nt | i | nt
C[C@@H]1CN([C@@H](C)CO)C(=O)Cc2cc(NC(=O)Nc3ccc(F)cc3)ccc2O[C@H]1CN(C)Cc1ccc(C(F)(F)F)cc1 | nt | i | nt
CCOc1cc(OCC)cc(C(=O)N[C@@H](Cc2ccc(N=[N+]=[N-])cc2)C(=O)OC)c1 | nt | i | nt
C[C@@H]1CCCCO[C@@H](CN(C)Cc2ccc(Cl)c(Cl)c2)[C@@H](C)CN([C@@H](C)CO)C(=O)c2cc(NS(=O)(=O)c3ccc(F)cc3)ccc2O1 | nt | i | nt
C[C@H]1CCCCO[C@H](CN(C)Cc2ccc(C(F)(F)F)cc2)[C@@H](C)CN([C@@H](C)CO)C(=O)c2cc(NC(=O)Nc3ccc(C(F)(F)F)cc3)ccc2O1 | nt | i | nt
Cc1ccc(/C=N/NC(=O)c2ccc(C(=O)NO)cc2)o1 | i | i | i
C[C@@H]1CN([C@H](C)CO)C(=O)c2cc(NS(=O)(=O)c3ccccc3)ccc2O[C@@H]1CN(C)Cc1ccc(-c2ccccc2)cc1 | 66 | i | i
C[C@@H]1CN([C@H](C)CO)C(=O)c2cc(NC(=O)C3CCCCC3)ccc2O[C@@H](C)CCCCO[C@H]1CN(C)Cc1ccc(Cl)c(Cl)c1 | nt | i | nt
